Data published in ChEMBL document CHEMBL3779801, “Discovery of the Selective CYP17A1 Lyase Inhibitor BMS-351 for the Treatment of Prostate Cancer” (ACS Med Chem Lett, 2016).
pIC50: −log10 of the molar value.

How the values were obtained:
[1] = target: T1, Steroid 17-alpha-hydroxylase/17,20 lyase (Homo sapiens, UniProt P05093); assay: Inhibition of human CYP17A1 expressed in HEK293 cell microsomes using [3H]-pregnenolone as substrate incubated for 45 mins by scintillation proximity assay in presence of NADPH
T1 sequence (P05093 whole entry): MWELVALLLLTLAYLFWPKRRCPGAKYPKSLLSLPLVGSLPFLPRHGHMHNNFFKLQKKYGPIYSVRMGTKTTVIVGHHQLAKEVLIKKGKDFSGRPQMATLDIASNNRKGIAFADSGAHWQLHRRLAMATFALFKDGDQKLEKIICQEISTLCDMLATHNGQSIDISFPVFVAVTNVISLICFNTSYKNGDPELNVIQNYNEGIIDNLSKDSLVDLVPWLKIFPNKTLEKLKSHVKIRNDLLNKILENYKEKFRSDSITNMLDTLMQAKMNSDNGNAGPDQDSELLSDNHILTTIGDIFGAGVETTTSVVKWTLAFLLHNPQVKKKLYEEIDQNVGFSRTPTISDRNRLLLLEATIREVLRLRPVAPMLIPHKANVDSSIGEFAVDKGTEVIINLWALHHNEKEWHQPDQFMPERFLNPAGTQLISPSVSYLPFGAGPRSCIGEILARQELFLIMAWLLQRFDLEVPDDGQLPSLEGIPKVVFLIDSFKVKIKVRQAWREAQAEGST

[2] = target: T2, Cytochrome P450 1A2 (Homo sapiens, UniProt P05177); assay: Inhibition of CYP1A2 (unknown origin); format: ADME
T2 sequence (P05177 whole entry): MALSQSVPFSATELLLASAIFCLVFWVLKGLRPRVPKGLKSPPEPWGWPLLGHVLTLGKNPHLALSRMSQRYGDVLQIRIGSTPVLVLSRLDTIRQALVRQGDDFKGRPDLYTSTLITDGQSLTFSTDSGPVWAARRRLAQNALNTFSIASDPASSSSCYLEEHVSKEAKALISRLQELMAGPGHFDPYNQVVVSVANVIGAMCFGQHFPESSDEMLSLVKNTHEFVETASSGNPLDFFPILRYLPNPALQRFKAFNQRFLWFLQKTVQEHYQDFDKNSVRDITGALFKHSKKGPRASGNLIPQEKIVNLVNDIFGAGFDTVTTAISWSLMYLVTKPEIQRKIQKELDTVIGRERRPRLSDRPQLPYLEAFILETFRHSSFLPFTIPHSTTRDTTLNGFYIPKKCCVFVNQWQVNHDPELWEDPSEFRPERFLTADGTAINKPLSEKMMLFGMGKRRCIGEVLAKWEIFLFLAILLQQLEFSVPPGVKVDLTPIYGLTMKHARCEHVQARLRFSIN

[3] = Metabolic stability in human liver microsomes assessed as parent compound remaining at 0.5 uM incubated for 10 mins; format: ADME; settings: read-out: Stability
Summary of the method: (§1)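 Compound at 0.5 μM was incubated with human, mouse or cynomolgus liver microsomes for 10 min.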

[4] = Metabolic stability in mouse liver microsomes assessed as parent compound remaining at 0.5 uM incubated for 10 mins; format: ADME; settings: read-out: Stability; summary of the method: as §1
[5] = Metabolic stability in cynomolgus monkey liver microsomes assessed as parent compound remaining at 0.5 uM incubated for 10 mins; format: ADME, Macaca fascicularis; settings: read-out: Stability; summary of the method: as §1
[6] = target: T1, Steroid 17-alpha-hydroxylase/17,20 lyase; assay: Selectivity ratio of human CYP17A1 hydroxylase activity expressed in Escherichia coli using pregnenolone substrate to human CYP17A1 lyase activity expressed in HEK293 cell microsomes using [3H]-hydroxypregnenolone substrate
Summary of the method: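 Hydroxylase and lyase activities were run with different enzyme preparations, so the hydroxylase/lyase ratios are estimates.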

[7] = target: T1, Steroid 17-alpha-hydroxylase/17,20 lyase; assay: Inhibition of CYP17A1 in human adrenal microsomes using [3H]-pregnenolone as substrate incubated for 90 mins by scintillation proximity assay in presence of NADPH; design: species or system Adrenal gland
[8] = target: T3, Steroid 17-alpha-hydroxylase/17,20 lyase (Macaca fascicularis, UniProt Q2XVA1); assay: Inhibition of CYP17A1 in cynomolgus monkey adrenal microsomes using [3H]-pregnenolone as substrate incubated for 45 mins by scintillation proximity assay in presence of NADPH; design: species or system Adrenal gland
T3 sequence (Q2XVA1 whole entry): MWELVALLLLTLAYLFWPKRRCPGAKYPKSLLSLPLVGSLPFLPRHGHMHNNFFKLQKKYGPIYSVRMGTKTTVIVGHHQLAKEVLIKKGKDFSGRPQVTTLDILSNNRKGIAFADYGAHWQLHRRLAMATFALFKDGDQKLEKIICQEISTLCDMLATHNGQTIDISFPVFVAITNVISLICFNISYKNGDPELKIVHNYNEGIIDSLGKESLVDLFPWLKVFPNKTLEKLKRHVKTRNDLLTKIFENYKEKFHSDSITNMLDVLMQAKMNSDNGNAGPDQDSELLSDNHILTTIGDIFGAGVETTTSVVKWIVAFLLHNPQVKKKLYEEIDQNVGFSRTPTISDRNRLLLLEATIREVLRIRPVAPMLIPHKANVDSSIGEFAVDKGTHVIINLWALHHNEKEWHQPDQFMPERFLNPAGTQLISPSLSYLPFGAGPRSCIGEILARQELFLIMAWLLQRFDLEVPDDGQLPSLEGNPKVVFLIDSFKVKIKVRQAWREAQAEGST

[9] = target: T3, Steroid 17-alpha-hydroxylase/17,20 lyase; assay: Inhibition of CYP17A1 in cynomolgus monkey using [3H]-pregnenolone as substrate incubated for 45 mins by scintillation proximity assay in presence of NADPH
[10] = target: T4, Cytochrome P450 11B1, mitochondrial (Homo sapiens, UniProt P15538); assay: Inhibition of CYP11B1 in human H295R cells using deoxycorticosterone as substrate incubated for 48 hrs by LC-MS method; format: ADME, cell-based
T4 sequence (P15538 whole entry): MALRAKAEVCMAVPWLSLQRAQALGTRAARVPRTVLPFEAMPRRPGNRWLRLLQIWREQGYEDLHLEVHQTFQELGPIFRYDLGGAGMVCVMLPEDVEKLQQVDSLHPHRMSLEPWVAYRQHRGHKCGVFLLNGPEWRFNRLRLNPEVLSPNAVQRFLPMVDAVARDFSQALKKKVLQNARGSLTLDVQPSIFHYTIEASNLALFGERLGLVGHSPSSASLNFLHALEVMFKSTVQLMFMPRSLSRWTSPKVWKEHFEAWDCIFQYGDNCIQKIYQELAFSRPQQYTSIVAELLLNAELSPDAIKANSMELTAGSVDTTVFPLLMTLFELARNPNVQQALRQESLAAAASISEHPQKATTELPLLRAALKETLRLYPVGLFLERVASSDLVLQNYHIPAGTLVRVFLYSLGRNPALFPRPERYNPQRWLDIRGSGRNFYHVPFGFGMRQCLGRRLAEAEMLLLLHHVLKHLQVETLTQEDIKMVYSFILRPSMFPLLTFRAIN

[11] = Inhibition of cynomolgus monkey CYP21A2 using hydroxy progesterone as substrate incubated for 120 mins by LC-MS method; design: species or system Macaca fascicularis
[12] = Inhibition of cynomolgus monkey CYP11B1 using hydroxy progesterone as substrate incubated for 120 mins by LC-MS method; design: species or system Macaca fascicularis
[13] = tested on: Cynomolgus monkey; assay: Increase in progesterone level in one day castrated cynomolgus monkey at 42 mg/kg, po bid for 24 hrs by radiometric immunoassay; format: ADME, organism-based, Macaca fascicularis; settings: in vivo
[14] = tested on: Cynomolgus monkey; assay: Decrease in cortisol level in one day castrated cynomolgus monkey at 42 mg/kg, po bid for 24 hrs by radiometric immunoassay; format: ADME, organism-based, Macaca fascicularis; design: scale not given: the % may be the effect or the level left; settings: in vivo
[15] = Tmax in one day castrated cynomolgus monkey at 42 mg/kg, po bid measured after second dose administered at 8 hrs; format: ADME, organism-based, Macaca fascicularis; settings: male, in vivo
Summary of the method: (§2)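 Castrated cynomolgus monkeys were studied over one day with oral BID dosing at time 0 and 8 h. Plasma levels were sampled at set time points over 1–24 h and reported as average ± standard deviation in nM, n = 4.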

[16] = Tmax in one day castrated cynomolgus monkey at 42 mg/kg, po bid; format: ADME, organism-based, Macaca fascicularis; settings: male, in vivo; summary of the method: as §2
[17] = target: T3, Steroid 17-alpha-hydroxylase/17,20 lyase; assay: In vivo inhibition of CYP17A1 in one day castrated cynomolgus monkey assessed as reduction in testosterone level in plasma at 42 mg/kg, po bid for 24 hrs by radiometric immunoassay; format: organism-based

| Structure (SMILES) | pIC50 [1] | pIC50 [2] | remaining at 10 min, 0.5 µM [3] | remaining at 10 min, 0.5 µM [4] | remaining at 10 min, 0.5 µM [5] | other results |
| --- | --- | --- | --- | --- | --- | --- |
| Cc1ccncc1-c1cccc2c1ncn2-c1ccccn1 | 8.22 | 7.03 | 96% | 33% | 100% | Selectivity ratio [6]: 8 |
| Cc1ccncc1-c1cccc2c1ncn2-c1cnccn1 |  | 6.74 | 98% | 59% | 83% | Selectivity ratio [6]: 18 |
| Cc1ccncc1-c1cccc2c1cnn2-c1cscn1 | 8.30 | 7.15 | 62% | 12% |  |  |
| Cc1ccncc1-c1cccc2c1cnn2-c1cnccn1 | 8.30 | 5.40 | 72% | 7% | 53% |  |
| Cc1ccncc1-c1cccc2c1cnn2-c1nccs1 | 8.40 | 7.10 | 69% | 8% |  |  |
| Cc1ccncc1-c1cccc2c1cnn2-c1cccnn1 | 8.52 | 6.57 | 89% | 17% |  |  |
| Cc1ccncc1-c1cccc2c1cnn2-c1ccccc1 | 8.40 | 6.92 | 78% | 4% | 39% |  |
| C[C@]12CC[C@H](O)CC1=CC[C@@H]1C2CC[C@]2(C)C(c3cccnc3)=CCC12 (some centres undefined) |  |  |  |  |  | pIC50 [7]: 7.68; pIC50 [8]: 8.52; pIC50 [9]: 8.70; pIC50 [10]: 6.06; pIC50 [11]: 6.83; pIC50 [12]: 5.61; Activity [13]: 1247%; Activity [14]: 80%; Tmax [15]: 9.5 h; Tmax [16]: 1 h; inhibition (INH) [17]: Active |
| Cc1ccncc1-c1cccc2c1cnn2-c1ccc(F)cc1 | 8.30 | 6.72 | 100% | 11% |  |  |
| Cc1ccncc1-c1cccc2c1ncn2-c1nccs1 | 8.10 | 7.12 | 92% | 16% | 42% | Selectivity ratio [6]: 14 |
| Cc1ccncc1-c1cccc2c1ncn2-c1cscn1 | 8.10 | 6.82 | 90% | 42% | 50% |  |
| Cc1ccncc1-c1cccc2c1cnn2-c1ccccn1 | 8.70 | 6.85 | 95% | 8% | 19% |  |
